Bioassay records from PubChem.
DTT redox prof – compounds producing H2O2 with reducing agent – biochemical, NIH compound library profiling, artefact control for MLSCN library redox annotation, primary screen. activation, % at 10 µM. 0.03% of 200,000 active. DTT-dependent redox cycling H2O2, phenol red/HRP absorbance; 100% = 100 µM peroxide control, 0% = buffer;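 active means activation of at least 50% relative to the plate's high and low controls in the primary single-dose screen; inactive means activation below 50%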;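 further: compound incubated with DTT at 0.8 mM final as the reducing agent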
PKD1 kinase inh – blocks activity of human protein kinase D1; Q15139; PKD1 kinase fluorescence polarization assay; inhibition, % (no concentration beside the values); 0.056% of 200,000 active; AID 797; in the data active means inhibition above about 50%
p97 ATPase inh – human p97 ATPase inhibition; recombinant p97 ATPase, Kinase-Glo ATP luminescence, 3 h; inhibition, % at 8 µM; P55072; 0.42% of 220,000 active; AID 1481; in the data active means inhibition above about 15%;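 further: 0% = DMSO vehicle and 100% = wells lacking enzyme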
ROMK primary – modulators of human ROMK potassium channel; P48048; Tet-inducible ROMK, thallium flux fluorescence; actives lie on both sides; B-score at 10 µM; 2% of 130,000 active;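 active means signal ratio slope over the read window, or its plate-corrected B-score, at least 3 SD from the plate mean, either direction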;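 further: B-score of the F/F0 ratio slope over 7 to 12 s after thallium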
MDM2 E3 inh – blocks human Mdm2 ubiquitin ligase activity; Q00987; cell-based MDM2 ubiquitination luciferase reporter, 2 h; 0 = plate control, 100 = twice control, blank-subtracted; signal enhancement, % at 5 µM; 0.11% of 210,000 active; AID 1230;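 active means signal enhancement of 30% or more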;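 further: luminescence tracks abundance of the self-degrading MDM2-luciferase fusion protein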
Target sequence (Q00987 whole entry, looked up, the tested form may be a part): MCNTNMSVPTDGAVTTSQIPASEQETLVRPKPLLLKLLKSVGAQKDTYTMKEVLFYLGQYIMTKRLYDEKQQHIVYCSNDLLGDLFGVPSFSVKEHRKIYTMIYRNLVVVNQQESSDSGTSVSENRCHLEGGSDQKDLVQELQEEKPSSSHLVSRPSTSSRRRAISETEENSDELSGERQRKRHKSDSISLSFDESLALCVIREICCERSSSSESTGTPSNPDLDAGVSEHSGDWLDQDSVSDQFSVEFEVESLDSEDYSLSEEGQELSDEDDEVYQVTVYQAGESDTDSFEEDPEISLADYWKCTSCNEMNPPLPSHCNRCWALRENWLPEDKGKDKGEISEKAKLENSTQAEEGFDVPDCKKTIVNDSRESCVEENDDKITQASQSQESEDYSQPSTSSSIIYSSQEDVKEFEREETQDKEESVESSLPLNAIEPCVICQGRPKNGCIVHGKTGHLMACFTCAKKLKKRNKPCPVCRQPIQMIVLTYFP
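test system = mammalian cells stably expressing self-ubiquitinating, self-degrading MDM2 E3–luciferase fusion | quantity = 2000 cells/well | incubation = cell settling 4 h, compound treatment 2 h, both 37 °C | signal = luminescence with SteadyLite reagent, 15 min at room temperature | evaluation = % enhancement relative to plate controls after blank subtraction | benchmarks = plate controls and plate blanks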
KCC2 mod – modulators of human KCC2 chloride dependent transport; Q9H2X9; KCC2 cells, thallium flux FluoZin-2 fluorescence; B-score of Tl+ flux slope (higher = more flux/activation; lower = inhibition) at 10 µM; 2.2% of 190,000 active;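 active means thallium flux slope and its plate-corrected score both differing from the plate sample mean at a set confidence after two filtering rounds, in either direction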;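 further: slope of fluorescence scaled to starting intensity during 10 to 20 s after thallium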
KCC2 sec1 – KCC2 (human) modulation, secondary assay. 15% of 3,700 active. shares compounds with KCC2 mod. normalised thallium flux (F/F0 slope) at 10 µM. HEK293-KCC2, thallium flux, FluoZin2 fluorescence; stronger effect = higher value;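 active means thallium flux slope above the same plate's solvent-only control mean plus 3 SD; inconclusive means the two replicate wells disagree; inactive means no significant difference from solvent-only control wells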
KCC2 bumet counter – thallium flux persisting under bumetanide in KCC2 cells, counter-screen secondary assay | 49% of 3,700 active | normalized thallium flux at 10 µM | HEK293-KCC2 + bumetanide/ouabain, thallium flux FluoZin2; stronger effect = higher value | shares compounds with KCC2 mod;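 active means thallium entry rate above the same plate's blocked-transporter control wells by more than 3 SD; inconclusive means the two repeat wells disagree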;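 further: raw slope of fluorescence over initial fluorescence between 10 and 20 s after thallium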
KCC2 sec2 – confirmation of human KCC2 transport modulators; shares compounds with KCC2 mod; normalized thallium flux at 10 µM; 23% of 3,700 active; HEK293-KCC2, thallium flux FluoZin2 fluorescence; actives lie on both sides; F/F0 rise rate, 10–20 s post-thallium;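 active means thallium flux slope more than 3 SD above or below the plate's solvent-only control mean, mostly below; inconclusive means the two repeat wells disagreed; inactive means no significant shift from solvent-only controls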;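 further: raw slope with 0.1% DMSO as baseline and bumetanide as block control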
HEK counter1 – parental HEK flux effect, counter-screen; shares compounds with KCC2 mod; HEK293 parental cells, thallium flux FluoZin2, ouabain; baseline-ratio fluorescence slope, 10–20 s after thallium; thallium flux rate (normalised fluorescence) at 10 µM; 46% of 3,700 active; AID 1716;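 active means thallium flux rate significantly above the same plate's solvent-only control wells, beyond their mean plus 3 SD; inconclusive means the two replicate wells gave conflicting results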
KCC2 retest ouab – modulates human KCC2 on retest with ouabain | shares compounds with KCC2 mod | HEK293-KCC2, thallium flux FluoZin2 fluorescence; bidirectional: low = inhibitor, high = activator | raw Tl+ flux slope (below DMSO = inhibition, above = activation) at 10 µM | 48% of 3,700 active | AID 1717;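 active means thallium flux slope beyond 3 SD from same-plate DMSO control mean in most replicates, usually higher, sometimes lower; inconclusive means repeat tests gave conflicting results; inactive means no significant difference from controls in most replicates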;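 further: slope of initial-normalized fluorescence between seconds 10 and 20 after thallium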
HEK293 Tl flux2 – parental HEK flux effect, counter-screen 2 | shares compounds with KCC2 mod | HEK293 parental, thallium flux FluoZin-2 fluorescence slope | thallium flux slope at 10 µM | 33% of 3,700 active | AID 1718;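 active means thallium flux slope above the same plate's solvent-control mean plus 3 SD in both duplicate wells; inconclusive means duplicate wells that disagreed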;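 further: run without ouabain in cells lacking the KCC2 cotransporter; slope of fluorescence scaled to its starting value between 10 and 20 s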
Starred values were filed as active, the others as inactive. Shown are actives, neighbours in structure and some others; about 3.4% of the full set was active somewhere.

For Cc1nn(Cc2ccccc2)c(C)c1NC(=O)c1noc2c1CCc1ccccc1-2 the results were DTT redox prof -1, PKD1 kinase inh -12, p97 ATPase inh 1, MDM2 E3 inh -1, KCC2 mod -4.7*, KCC2 sec1 0.0098, KCC2 bumet counter inconclusive, KCC2 sec2 0.035, HEK counter1 0.0078, KCC2 retest ouab inconclusive and HEK293 Tl flux2 0.011.
`N=C1/C(=C\c2ccc(SCc3ccccc3)o2)C(=O)N=C2SC=NN12` gave DTT redox prof 0, PKD1 kinase inh 9, p97 ATPase inh 7, ROMK primary -1.3, MDM2 E3 inh -2 and KCC2 mod 1.3.
COCCCNC(=O)Cn1c(=O)n(CCCCCC(=O)Nc2ccccc2)c(=O)c2sccc21 was read as DTT redox prof 0, PKD1 kinase inh -5, p97 ATPase inh 6, ROMK primary 0.49, MDM2 E3 inh -2 and KCC2 mod 0.88.
For CCOC(=O)c1ccc(NC(=S)NC(=O)c2nn(CC)cc2Br)cc1 the results were DTT redox prof 0, PKD1 kinase inh -9, p97 ATPase inh 0, ROMK primary 0.78, MDM2 E3 inh -11, KCC2 mod 6*, KCC2 sec1 0.011, KCC2 bumet counter 0.0097*, KCC2 sec2 0.034, HEK counter1 0.0092*, KCC2 retest ouab 0.025 and HEK293 Tl flux2 0.012*.
Screening COc1ccc2c(C)cc(SC3CCOC3=O)nc2c1 (stereo not given) returned DTT redox prof -1, PKD1 kinase inh -1, p97 ATPase inh 3, ROMK primary -0.2, MDM2 E3 inh 3 and KCC2 mod -0.13.
`O=[N+]([O-])c1ccc(-c2cn(-c3ccccc3F)c(=S)[nH]2)cc1` gave DTT redox prof 0, PKD1 kinase inh 0, p97 ATPase inh -6, ROMK primary 0.49, MDM2 E3 inh -11, KCC2 mod 5.8*, KCC2 sec1 0.0093, KCC2 bumet counter 0.012*, KCC2 sec2 0.031, HEK counter1 0.0089*, KCC2 retest ouab inconclusive and HEK293 Tl flux2 0.011*.
For CCOC(=O)C(=CNc1ccc(C(F)(F)F)cc1)C(=O)OCC the results were p97 ATPase inh -4, MDM2 E3 inh -9 and KCC2 mod -1.2.
`O=C(NC1CCCC1)c1ccccc1OCc1ccccc1` gave DTT redox prof 0, PKD1 kinase inh -2, p97 ATPase inh 1, ROMK primary -1.4, MDM2 E3 inh -2, KCC2 mod -3.6*, KCC2 sec1 0.0071, KCC2 bumet counter inconclusive, KCC2 sec2 0.027, HEK counter1 0.0047*, KCC2 retest ouab 0.015* and HEK293 Tl flux2 0.0083.
`N=C1S/C(=C\c2ccco2)C(=O)N1c1nccs1` gave DTT redox prof -1, PKD1 kinase inh -7, p97 ATPase inh 4, ROMK primary 0.56, MDM2 E3 inh -12, KCC2 mod 19*, KCC2 sec1 0.028*, KCC2 bumet counter 0.075*, KCC2 sec2 inconclusive, HEK counter1 0.028*, KCC2 retest ouab 0.049* and HEK293 Tl flux2 0.015*.
Screening CC(C)Oc1cccc(-c2cc(C(=O)NC(=S)N(C)c3ccccc3C(=O)O)c3ccccc3n2)c1 returned DTT redox prof -1, PKD1 kinase inh 3, p97 ATPase inh 7, MDM2 E3 inh -10, KCC2 mod 4.4*, KCC2 sec1 inconclusive, KCC2 bumet counter 0.02*, KCC2 sec2 0.033, HEK counter1 0.011*, KCC2 retest ouab inconclusive and HEK293 Tl flux2 0.014*.
`NC(=O)c1snnc1-c1ccccc1` gave p97 ATPase inh 7, MDM2 E3 inh -6 and KCC2 mod 1.6.
For O=C(NC(=S)NCc1ccccc1)c1ccccc1 the results were DTT redox prof 0, PKD1 kinase inh 0, p97 ATPase inh 1, ROMK primary -0.11, MDM2 E3 inh -13, KCC2 mod 22*, KCC2 sec1 0.0063, KCC2 bumet counter 0.036*, KCC2 sec2 0.043*, HEK counter1 0.029*, KCC2 retest ouab 0.038* and HEK293 Tl flux2 0.03*.
Cc1ccc(N/C(N)=N/c2nc(C)cc(C)n2)cc1 was read as DTT redox prof 0, PKD1 kinase inh -4, p97 ATPase inh 1, ROMK primary -0.083, MDM2 E3 inh 21 and KCC2 mod 0.77.
For COc1ccc(N2C(=S)N=C(Nc3cccc(C)c3)C23CCCCC3)cc1 the results were DTT redox prof -1, PKD1 kinase inh -5, p97 ATPase inh 1, ROMK primary 0.0056, MDM2 E3 inh 6, KCC2 mod 4.3*, KCC2 sec1 0.01, KCC2 bumet counter 0.011*, KCC2 sec2 0.031, HEK counter1 0.011*, KCC2 retest ouab 0.025 and HEK293 Tl flux2 0.011*.
C=CCn1c(O)c(N=NC(=S)Nc2ccccc2C)c2cc(S(=O)(=O)N3CCOCC3)ccc21 was read as DTT redox prof 1, PKD1 kinase inh -12, p97 ATPase inh 3, ROMK primary 0.2, MDM2 E3 inh -1, KCC2 mod 14*, KCC2 sec1 0.013*, KCC2 bumet counter 0.072*, KCC2 sec2 0.036, HEK counter1 0.02*, KCC2 retest ouab 0.029 and HEK293 Tl flux2 0.015*.
`Brc1ccc(/C=N/Nc2ccccn2)cc1` gave DTT redox prof 0, PKD1 kinase inh -8, p97 ATPase inh -2, ROMK primary 0.052, MDM2 E3 inh -2 and KCC2 mod -0.26.
Screening O=C(COC(=O)c1ccc(Cl)c(S(=O)(=O)N2CCCCC2)c1)NCc1ccco1 returned DTT redox prof 0, PKD1 kinase inh -4, p97 ATPase inh 2, ROMK primary 0.17 and KCC2 mod -0.65.
